Series [1] deals with Staphylococcus aureus. Put plainly: Antimicrobial activity against Staphylococcus aureus after 24 hrs by tube dilution method. Format: functional.
Series [2] has as its system Bacillus subtilis. Put plainly: Antimicrobial activity against Bacillus subtilis after 24 hrs by tube dilution method. The format is functional. An outline of the steps:
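Serial dilutions in double-strength nutrient broth (I.P.) with ciprofloxacin as reference, tube dilution, incubated 37 °C for 24 h. MIC is the lowest concentration that inhibited growth.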

Series [3] deals with Escherichia coli. Put plainly: Antimicrobial activity against Escherichia coli after 24 hrs by tube dilution method. The format is functional.
Series [4] has as its system Candida albicans. Kind of series: Antimicrobial activity against Candida albicans after 48 hrs by tube dilution method. The format is functional.
The test system of series [5] is Aspergillus niger. Put plainly: Antimicrobial activity against Aspergillus niger after 7 days by tube dilution method. Format: functional. The settings on record: 168 h.
Series [6] is described as follows: Cytotoxicity against cat CRFK cells assessed as cell viability by MTS assay. The format is cell-based, Felis catus. The settings on record: crfk. The essentials: (§1)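 Uninfected cultures were run in parallel with the antiviral assays. Viability was read by colorimetric formazan MTS assay.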
Series [7] deals with Felid alphaherpesvirus 1. Put plainly: Antiviral activity against Feline herpesvirus 1 infected in cat CRFK cells assessed as inhibition of virus induced cytopathicity after 2 to 4 days by MTS assay. The settings on record: Felid alphaherpesvirus 1, CRFK. The format is functional, organism-based.
The subject of series [8] is Feline coronavirus. Put plainly: Antiviral activity against Feline coronavirus infected in cat CRFK cells assessed as inhibition of virus induced cytopathicity after 2 to 4 days by MTS assay. The note with it: Alphacoronavirus 1, CRFK. The format is functional, organism-based.
Series [9] in a line: Cytotoxicity against human HEL cells assessed as altered cell morphology. Format: cell-based. The essentials: (§2)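 Uninfected cell cultures run alongside the antiviral assays, exposed to serial compound dilutions and incubated at 37 °C for 2–4 days. Toxicity was scored microscopically and reported as the minimum cytotoxic concentration (MCC), the lowest concentration causing a detectable change in normal cell morphology.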

Series [10] has as its system Human alphaherpesvirus 1. Kind of series: Antiviral activity against Herpes simplex virus 1 KOS infected in HEL cells assessed as inhibition of virus induced cytopathicity after 2 to 4 days by MTS assay. The format is functional, organism-based. The note with it: Human alphaherpesvirus 1, KOS.
For series [11], the system named is Human alphaherpesvirus 2. Put plainly: Antiviral activity against Herpes simplex virus 2 G infected in HEL cells assessed as inhibition of virus induced cytopathicity after 2 to 4 days by MTS assay. Format: functional, organism-based. The settings on record: Human alphaherpesvirus 2, strain G.
The test system of series [12] is Vaccinia virus. Put plainly: Antiviral activity against Vaccinia virus infected in HEL cells assessed as inhibition of virus induced cytopathicity after 2 to 4 days by MTS assay. Format: functional, organism-based. The note with it: Orthopoxvirus vaccinia.
The subject of series [13] is Vesicular stomatitis virus. Put plainly: Antiviral activity against Vesicular stomatitis virus infected in HEL cells assessed as inhibition of virus induced cytopathicity after 2 to 4 days by MTS assay. The format is functional, organism-based.
For series [14], the system named is Human alphaherpesvirus 1. Kind of series: Antiviral activity against thymidine kinase deficient acyclovir-resistant Herpes simplex virus 1 KOS infected in HEL cells assessed as inhibition of virus induced cytopathicity after 2 to 4 days by MTS assay. Format: functional, organism-based. The settings on record: Human alphaherpesvirus 1, KOS.
In series [15] the test system is HeLa. Kind of series: Cytotoxicity against human HeLa cells assessed as cell viability by MTS assay. The format is cell-based. The settings on record: hela. The essentials:
as §1

Series [16] in a line: Cytotoxicity against human HeLa cells assessed as altered cell morphology. Format: cell-based. An outline of the steps:
as §2

Series [17] deals with Vesicular stomatitis virus. Put plainly: Antiviral activity against Vesicular stomatitis virus infected in human HeLa cells assessed as inhibition of virus induced cytopathicity by visual scoring of CPE. Format: functional, organism-based.
Series [18] relates to Vesicular stomatitis virus. Kind of series: Antiviral activity against Vesicular stomatitis virus infected in human HeLa cells assessed as inhibition of virus induced cytopathicity after 2 to 4 days by MTS assay. The format is functional, organism-based.
The test system of series [19] is Coxsackievirus B4. Kind of series: Antiviral activity against coxsackievirus B4 infected in human HeLa cells assessed as inhibition of virus induced cytopathicity by visual scoring of CPE. The format is functional, organism-based. The note with it: Enterovirus B.
Series [20] deals with Coxsackievirus B4. Put plainly: Antiviral activity against coxsackievirus B4 infected in human HeLa cells assessed as inhibition of virus induced cytopathicity after 2 to 4 days by MTS assay. Format: functional, organism-based. The settings on record: Enterovirus B.
Series [21] has as its system Respiratory syncytial virus. Kind of series: Antiviral activity against Respiratory syncytial virus infected in human HeLa cells assessed as inhibition of virus induced cytopathicity by visual scoring of CPE. Format: functional, organism-based.
Series [22] has as its system Respiratory syncytial virus. Put plainly: Antiviral activity against Respiratory syncytial virus infected in human HeLa cells assessed as inhibition of virus induced cytopathicity after 2 to 4 days by MTS assay. Format: functional, organism-based.
The test system of series [23] is MDCK. Put plainly: Cytotoxicity against MDCK cells assessed as cell viability by MTS assay. Format: cell-based, Canis lupus familiaris. The settings on record: dog, mdck. The essentials: as §1
A short description of series [24]: Cytotoxicity against MDCK cells assessed as altered cell morphology. The format is cell-based, Canis lupus familiaris. The note with it: dog. The essentials: as §2
For series [25], the system named is Influenza A virus. Put plainly: Antiviral activity against Influenza A H3N2 virus subtype infected in MDCK cells assessed as inhibition of virus induced cytopathicity by visual scoring of CPE. The format is functional, organism-based.
In series [26] the test system is Influenza A virus. Put plainly: Antiviral activity against Influenza A H3N2 virus subtype infected in MDCK cells assessed as inhibition of virus induced cytopathicity after 2 to 4 days by MTS assay. Format: functional, organism-based.
For series [27], the system named is Influenza B virus. Kind of series: Antiviral activity against Influenza B virus infected in MDCK cells assessed as inhibition of virus induced cytopathicity by visual scoring of CPE. The format is functional, organism-based.
Series [28] relates to Influenza B virus. Put plainly: Antiviral activity against Influenza B virus infected in MDCK cells assessed as inhibition of virus induced cytopathicity after 2 to 4 days by MTS assay. Format: functional, organism-based.
Series [29] is described as follows: Cytotoxicity against african green monkey Vero cells assessed as altered cell morphology. The format is cell-based. The settings on record: chlorocebus sabaeus. The essentials:
as §2

Series [30] has as its system Human respirovirus 3. Kind of series: Antiviral activity against parainfluenza-3 virus infected in african green monkey Vero cells assessed as inhibition of virus induced cytopathicity after 2 to 4 days by MTS assay. The format is functional, organism-based. The settings on record: Human respirovirus 3, Vero.
The test system of series [31] is Mammalian orthoreovirus 1. Put plainly: Antiviral activity against Reovirus 1 virus infected in african green monkey Vero cells assessed as inhibition of virus induced cytopathicity after 2 to 4 days by MTS assay. Format: functional, organism-based. The note with it: Mammalian orthoreovirus 1, Vero.
In series [32] the test system is Sindbis virus. Put plainly: Antiviral activity against Sindbis virus infected in african green monkey Vero cells assessed as inhibition of virus induced cytopathicity after 2 to 4 days by MTS assay. Format: functional, organism-based.
For series [33], the system named is Coxsackievirus B4. Put plainly: Antiviral activity against Coxsackie virus B4 infected in african green monkey Vero cells assessed as inhibition of virus induced cytopathicity after 2 to 4 days by MTS assay. The settings on record: Enterovirus B. Format: functional, organism-based.
For series [34], the system named is Punta Toro virus. Kind of series: Antiviral activity against Punta Toro virus infected in african green monkey Vero cells assessed as inhibition of virus induced cytopathicity after 2 to 4 days by MTS assay. The format is functional, organism-based.

In brackets after ≈: the same amount, converted by molar mass.

With `O=C(c1ccccc1)n1c(-c2ccc(S(=O)(=O)O)cc2)nc2ccccc21`, the MBC was 12.5 µg/mL (≈ 33 µM) in [1], greater than 50 µg/mL in [2] and 1.56 µg/mL (≈ 4.12 µM) in [3]. Besides, the MFC was 50 µg/mL (≈ 132 µM) in series [4] and greater than 50 µg/mL in [5]. For the same compound, the CC50 in series [6], in series [15] and in series [23] was greater than 100 µg/mL in each case. In addition, the EC50 in series [7], in [8], in series [10], in [11], in series [12] and in series [13] was greater than 100 µg/mL in each case. In addition, the EC50 in series [14], in series [17], in series [18], in series [19], in series [20] and in [21] was greater than 100 µg/mL each time. Also, the EC50 in [22], in series [25], in [26], in [27], in [28] and in series [30] was greater than 100 µg/mL throughout. Moreover, the EC50 in [31], in series [32], in series [33] and in series [34] was greater than 100 µg/mL in each case. For the same compound, the MCC in [9], in series [16], in series [24] and in [29] was greater than 100 µg/mL each time.

Turning to `O=c1[nH]c(=O)n([C@H]2C[C@H](O)[C@@H](CO)O2)cc1/C=C/Br` [BRIVUDINE], the MCC in [9] is greater than 250 µg/mL. Besides, the EC50 was 112 µg/mL (≈ 336 µM) in series [12] and greater than 250 µg/mL in series [14].

On to `O=C(c1ccc([N+](=O)[O-])cc1)n1c(-c2ccc(S(=O)(=O)O)cc2)nc2ccccc21`, for which the MBC in [1] was 50 µg/mL (≈ 118 µM); in series [2], 50 µg/mL (≈ 118 µM); in [3], 1.56 µg/mL (≈ 3.68 µM). In addition, the minimum fungicidal concentration (MFC) was 25 µg/mL (≈ 59 µM) in series [4] and greater than 50 µg/mL in series [5]. In addition, the CC50 in series [6], in [15] and in [23] was greater than 100 µg/mL each time. For the same compound, the EC50 in series [7], in series [8], in series [10], in [11], in series [12] and in series [13] was greater than 100 µg/mL in each case. The EC50 in series [14], in series [17], in series [18], in [19], in series [20] and in series [21] was greater than 100 µg/mL in each case. In addition, the EC50 in series [22], in series [25], in [26], in [27], in series [28] and in [30] was greater than 100 µg/mL in each case. Also, the EC50 in series [31], in [32], in series [33] and in series [34] was greater than 100 µg/mL each time. For the same compound, the MCC in series [9], in series [16], in series [24] and in series [29] was greater than 100 µg/mL in each case.

Values taken from ChEMBL document CHEMBL1629526, “4-[1-(Substituted aryl/alkyl carbonyl)-benzoimidazol-2-yl]-benzenesulfonic acids: synthesis, antimicrobial activity, QSAR studies, and antiviral evaluation” (Eur J Med Chem, 2010).
